Many of the other results were omitted from the sample, so hits are more common in it than they were.
YB-1 expr inh: YB-1 expression inhibition; U2OS, qRT-PCR YB-1 vs CDIP delta delta Cp, 16 h; hits give high values; zero = DMSO, each unit about twofold; AID 434959; hit rate 0.37% among 30,000; delta delta Cp (YB-1 minus CDIP) (no concentration beside the values);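 active = delta delta Cp rounded down to an integer at or above 3, about 3 SD of DMSO wells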;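 note: higher means less YB-1 transcript or more CDIP transcript relative to DMSO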
INS-1E rescue: INS-1E beta cell protection from cytokine death. AID 488910. protection from cytokine-induced ATP loss, % at 10 µM. hit rate 0.1% among 20,000. INS-1E cytokine-induced death, ATP luminescence, 48 h; normalised: neutral wells 0, positive control 100;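 active = mean replicate protection from cytokine-induced ATP loss at least 50% and at least 75% of replicates each reaching 50%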
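Assay system – rat INS-1E insulinoma cell line · Quantity – 8000 cells per well · Buffer or medium – RPMI without phenol red, 5% FBS · Schedule – 48 h co-treatment, 10 min post-lysis read · Technique – luminescent ATP assay (CellTiter-Glo)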
T cruzi intra: intracellular Trypanosoma cruzi inhibition | activity score (inhibition), % at 5.01 µM | hit rate 4.9% among 22,000 | AID 651903 | intracellular Trypanosoma cruzi in host cells, plate reader; in the data active = activity score above about 55%;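 note: parasites and compound incubated about four days before reading; 0% = median of neutral control wells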
Starred values were filed as active, the others as inactive; ? = inconclusive; · = no result shown.

SMILES	YB-1 expr inh	INS-1E rescue	T cruzi intra
C[C@@H]1CN([C@@H](C)CO)C(=O)Cc2cc(NC(=O)CCC(F)(F)F)ccc2O[C@@H]1CN(C)Cc1ccc(C(=O)Nc2ccccc2N)cc1	-0.44	-7	68*
CC(C)(C)c1ccc2cc(C#N)c(C#N)cc2c1	0.11	·	·
Cc1noc(C)c1NC(=O)N(C)C[C@@H]1Oc2ccc(NC(=O)Cn3cnnn3)cc2C(=O)N([C@H](C)CO)C[C@@H]1C	0.19	7	-34
O=C(Nc1sc2c(c1C(=O)Nc1ccccc1)CCCC2)c1ccccc1	-0.15	·	·
CC1CC[C@@]2(OC1)O[C@H]1CC3C4CC=C5C[C@@H](O[C@@H]6O[C@H](CO)[C@@H](O)[C@H](O)[C@H]6O)CC[C@]5(C)C4CC[C@]3(C)[C@@]1(O)[C@@H]2C (stereo partly specified)	0.73	·	·
C[C@H](CO)N1C[C@H](C)[C@@H](CN(C)Cc2ccc(C(F)(F)F)cc2)Oc2ccc(NC(=O)Nc3ccc(F)cc3)cc2C1=O	-0.009	-62	12
COC(=O)c1ccc(CSc2nc(-c3cccs3)cc(C(F)(F)F)n2)cc1	-0.25	·	·
CCC(C)C(O)(CC(=O)OCc1ccc(O[C@@H]2O[C@H](CO)[C@@H](O)[C@H](O)[C@H]2O)cc1)C(=O)OCc1ccc(O[C@@H]2O[C@H](CO)[C@@H](O)[C@H](O)[C@H]2O)cc1 (stereo partly specified)	-0.51	·	·
NNC(=O)c1cc(-c2ccccc2)n[nH]1	0.53	·	·
Cc1ccc(NC(=O)CC(c2ccccc2)c2ccccc2)cc1C	-0.03	·	·
C[C@@H]1CN([C@@H](C)CO)C(=O)Cc2cc(NC(=O)Cc3cn(C)c4ccccc34)ccc2O[C@@H]1CN(C)Cc1ccc(C(F)(F)F)cc1	0.044	0	63*
C[C@@H]1CN([C@H](C)CO)C(=O)c2cc(NC(=O)Cn3cnnn3)ccc2O[C@H]1CN(C)Cc1ccc(C(=O)Nc2ccccc2N)cc1	0.006	-12	29
COc1ccc(S(=O)(=O)Nc2ccc3c(c2)CC(=O)N([C@@H](C)CO)C[C@@H](C)[C@@H](CN(C)Cc2ccc(-c4ccccc4)cc2)O3)cc1	-0.057	-32	64*
CC1=CC(C)(C)N(Cc2ccccc2)c2ccccc21	-0.62	·	·
C[C@@H]1CN([C@H](C)CO)C(=O)Cc2cc(NC(=O)Nc3ccc(F)cc3)ccc2O[C@H]1CN(C)Cc1ccc(Oc2ccccc2)cc1	0.078	-68	?
C[C@@H]1CN([C@@H](C)CO)C(=O)c2cc(NC(=O)Nc3ccc4c(c3)OCO4)ccc2O[C@@H]1CN(C)Cc1ccc(C(F)(F)F)cc1	-0.007	·	68*
Cc1ccc(S(=O)(=O)Nc2ccc3c(c2)CC(=O)N([C@@H](C)CO)C[C@@H](C)[C@@H](CN(C)S(=O)(=O)c2cccs2)O3)cc1	0.11	-1	38
CCOc1ccc(C(=O)NC2CCCCC2)cc1	0.063	·	·
C[C@H](CO)N1C[C@H](C)[C@@H](CN(C)Cc2ccc(Cl)c(Cl)c2)Oc2c(NC(=O)c3nc4ccccc4s3)cccc2C1=O	-0.12	-28	69*
C[C@@H]1CN([C@@H](C)CO)C(=O)Cc2cc(NC(=O)Nc3cccc4ccccc34)ccc2O[C@@H]1CN(C)Cc1ccc(Cl)c(Cl)c1	0.071	-62	65*
C[C@@H]1CCCCO[C@H](CN(C)Cc2ccc(C(F)(F)F)cc2)[C@@H](C)CN([C@H](C)CO)C(=O)c2cc(NS(=O)(=O)c3ccc(Cl)cc3)ccc2O1	-0.33	-31	69*
COc1cc(O)c2c(=O)cc(-c3cc(OC)c(OC)c(O)c3OC)oc2c1	-0.64	·	·
C[C@H](CO)N1C[C@H](C)[C@H](CN(C)Cc2ccc(C(=O)O)cc2)Oc2c(NC(=O)c3ccncc3)cccc2C1=O	-0.019	8	-27
Cc1cccc(C(=O)NN(c2ccccc2)c2ccccc2)c1	-0.057	·	·
O=S1(=O)C=C2C(C1)SC(=S)N2C1CCS(=O)(=O)C1 (stereo unspecified)	-0.4	·	·
SMILES	YB-1 expr inh	INS-1E rescue	T cruzi intra
C[C@H]1CN([C@@H](C)CO)C(=O)Cc2cc(NC(=O)Nc3cccc4ccccc34)ccc2O[C@@H]1CN(C)Cc1ccc(C(=O)Nc2ccccc2N)cc1	-0.34	-14	38
C[C@@H]1CN([C@H](C)CO)C(=O)c2cc(NS(=O)(=O)c3ccc(Cl)cc3)ccc2O[C@H]1CN(C)Cc1ccc(C(F)(F)F)cc1	0.25	-32	47
O=S(=O)(Cc1nc(-c2ccccc2Cl)cs1)c1cccs1	0.29	·	·
C[C@@H]1CN([C@@H](C)CO)C(=O)c2cccc(NC(=O)Nc3ccccc3)c2O[C@H]1CN(C)Cc1ccc(Oc2ccccc2)cc1	-0.21	-25	76*
C[C@@H]1CCCCO[C@@H](CN(C)Cc2ccc(C(F)(F)F)cc2)[C@@H](C)CN([C@H](C)CO)C(=O)c2cc(NC(=O)c3ccncc3)ccc2O1	0.21	-10	9
C[C@H]1CN([C@@H](C)CO)C(=O)c2cc(NS(=O)(=O)c3ccccc3)ccc2O[C@H]1CN(C)S(=O)(=O)c1ccc(Cl)cc1	0.059	0	-7
C[C@@H]1CN([C@H](C)CO)C(=O)c2cccc(NC(=O)c3nc4ccccc4s3)c2O[C@H]1CN(C)C(=O)Nc1ccc(F)cc1	-0.006	6	-21
C[C@H](CO)N1C[C@H](C)[C@H](CN(C)Cc2ccccc2)Oc2ccc(NC(=O)Nc3ccc(C(F)(F)F)cc3)cc2CC1=O	0.044	-5	66*
CCCCC/C=C/C(=O)CCc1ccc(O)c(OC)c1	0.22	·	·
C[C@H]1CN([C@@H](C)CO)C(=O)c2cccc(NC(=O)c3nc4ccccc4s3)c2O[C@@H]1CN(C)S(=O)(=O)c1ccc(F)cc1	-0.46	-20	67*
C[C@H](CO)N1C[C@H](C)[C@H](CN(C)Cc2ccc3c(c2)OCO3)Oc2ncc(-c3cccc(F)c3)cc2C1=O	0.27	-21	25
C=C1C(=O)O[C@H]2C[C@H](C)[C@@H]3CC(=O)C(C)=C3C[C@H]12	-0.72	·	·
COc1ccc(CN(C)C[C@@H]2Oc3ccc(NC(=O)Cc4ccccc4)cc3CC(=O)N([C@H](C)CO)C[C@H]2C)cc1	0.37	9	54
CN(C1CCCCC1)S(=O)(=O)c1cc(Cl)ccc1Cl	0.23	·	·
COc1ccc(S(=O)(=O)Nc2ccc3c(c2)CC(=O)N([C@@H](C)CO)C[C@H](C)[C@@H](CN(C)Cc2ccc(-c4ccccc4)cc2)O3)cc1	0.022	-66	73*
C[C@H](CO)N1C[C@H](C)[C@H](CN(C)S(=O)(=O)c2ccc(F)cc2)Oc2c(NS(=O)(=O)c3ccc(F)cc3)cccc2C1=O	0.19	-5	61*
C[C@@H]1CN([C@H](C)CO)C(=O)Cc2cc(NC(=O)Cc3ccccc3)ccc2O[C@H]1CN(C)Cc1ccc(-c2ccccc2)cc1	-1.3	0	65*
C[C@H]1CC[C@@H]2[C@@H](C(=O)c3c(O)c([C@]4(O)CC[C@@H](O)[C@H]5O[C@H]54)c[nH]c3=O)[C@@H](C)C=C[C@H]2C1	-0.36	·	·
C[C@@H]1CN([C@H](C)CO)C(=O)Cc2cc(NS(=O)(=O)c3ccccc3)ccc2O[C@H]1CN(C)Cc1ccc(Cl)c(Cl)c1	-9.8	-10	73*
C[C@H](CO)N1C[C@H](C)[C@H](CN(C)C(=O)Nc2cccc3ccccc23)Oc2ncc(C#CC(C)(C)O)cc2C1=O	-0.014	·	-9
C=CC(C)(C)[C@@]12CC(=O)C(=O)N3/C(=C/c4cnc[nH]4)C(=O)N[C@]31N(OC)c1ccccc12	0.32	·	·
Cc1sc(NC(=O)Cn2nc(C(F)(F)F)cc2C)c(C(N)=O)c1C	0.013	·	·
C[C@@H]1CN([C@@H](C)CO)C(=O)Cc2cc(NC(=O)Nc3ccc(C(F)(F)F)cc3)ccc2O[C@@H]1CN(C)S(=O)(=O)c1ccc(F)cc1	0.09	-4	81*
C[C@H]1CN([C@@H](C)CO)C(=O)Cc2cc(NS(=O)(=O)c3ccc(F)cc3)ccc2O[C@@H]1CN(C)Cc1ccc(C(F)(F)F)cc1	0.00088	-17	61*
C[C@H](CO)N1C[C@H](C)[C@H](CN(C)S(=O)(=O)c2cccs2)Oc2ccc(NC(=O)Nc3ccc(C(F)(F)F)cc3)cc2CC1=O	·	-22	41
C[C@@H]1CCCCO[C@@H](CN(C)CC2CCCCC2)[C@@H](C)CN([C@H](C)CO)C(=O)c2cc(NS(=O)(=O)c3ccc(Cl)cc3)ccc2O1	0.1	-22	62*

Screens deposited in PubChem by Broad Institute.
